# According to paper PMC2233905 (The Journal of General Physiology, 2004):
# Assays:
# Kv2.1 = biological target: T1, Kv2.1 (Homo sapiens, UniProt Q14721); experiment: Kv2.1 channels; assay type: cell-based; settings: concentrations up to 10 μM, unpublished data
# T1 sequence (Q14721 1-858): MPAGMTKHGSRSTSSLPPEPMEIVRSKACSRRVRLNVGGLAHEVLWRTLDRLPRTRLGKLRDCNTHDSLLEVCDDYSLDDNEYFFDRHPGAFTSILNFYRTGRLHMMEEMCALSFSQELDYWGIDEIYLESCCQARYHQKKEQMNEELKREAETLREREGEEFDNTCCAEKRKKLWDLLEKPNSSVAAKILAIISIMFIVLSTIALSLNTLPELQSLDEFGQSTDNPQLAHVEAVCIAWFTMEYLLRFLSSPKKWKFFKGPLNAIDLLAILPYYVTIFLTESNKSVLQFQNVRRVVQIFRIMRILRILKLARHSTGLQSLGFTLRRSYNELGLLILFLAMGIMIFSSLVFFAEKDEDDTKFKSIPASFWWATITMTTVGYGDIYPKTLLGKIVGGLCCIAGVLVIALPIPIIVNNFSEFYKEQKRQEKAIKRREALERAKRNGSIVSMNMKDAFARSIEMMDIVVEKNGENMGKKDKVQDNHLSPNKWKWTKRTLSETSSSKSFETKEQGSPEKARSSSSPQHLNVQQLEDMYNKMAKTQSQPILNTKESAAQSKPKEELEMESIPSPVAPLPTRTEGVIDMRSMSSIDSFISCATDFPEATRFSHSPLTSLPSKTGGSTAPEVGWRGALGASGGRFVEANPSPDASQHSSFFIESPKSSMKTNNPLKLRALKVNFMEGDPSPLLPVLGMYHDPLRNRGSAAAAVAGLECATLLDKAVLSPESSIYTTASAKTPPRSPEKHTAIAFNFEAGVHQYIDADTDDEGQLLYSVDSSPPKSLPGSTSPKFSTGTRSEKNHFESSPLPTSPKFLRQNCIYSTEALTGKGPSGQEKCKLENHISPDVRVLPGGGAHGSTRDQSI
# hEag1 channels = biological target: T2, hEag1 channels (Homo sapiens, UniProt O95259); experiment: Inside-out patch recordings of hEag1 currents; assay type: cell-based; settings: for rate of block: inside-out, 500 nM astemizole
# T2 sequence (O95259 1-989): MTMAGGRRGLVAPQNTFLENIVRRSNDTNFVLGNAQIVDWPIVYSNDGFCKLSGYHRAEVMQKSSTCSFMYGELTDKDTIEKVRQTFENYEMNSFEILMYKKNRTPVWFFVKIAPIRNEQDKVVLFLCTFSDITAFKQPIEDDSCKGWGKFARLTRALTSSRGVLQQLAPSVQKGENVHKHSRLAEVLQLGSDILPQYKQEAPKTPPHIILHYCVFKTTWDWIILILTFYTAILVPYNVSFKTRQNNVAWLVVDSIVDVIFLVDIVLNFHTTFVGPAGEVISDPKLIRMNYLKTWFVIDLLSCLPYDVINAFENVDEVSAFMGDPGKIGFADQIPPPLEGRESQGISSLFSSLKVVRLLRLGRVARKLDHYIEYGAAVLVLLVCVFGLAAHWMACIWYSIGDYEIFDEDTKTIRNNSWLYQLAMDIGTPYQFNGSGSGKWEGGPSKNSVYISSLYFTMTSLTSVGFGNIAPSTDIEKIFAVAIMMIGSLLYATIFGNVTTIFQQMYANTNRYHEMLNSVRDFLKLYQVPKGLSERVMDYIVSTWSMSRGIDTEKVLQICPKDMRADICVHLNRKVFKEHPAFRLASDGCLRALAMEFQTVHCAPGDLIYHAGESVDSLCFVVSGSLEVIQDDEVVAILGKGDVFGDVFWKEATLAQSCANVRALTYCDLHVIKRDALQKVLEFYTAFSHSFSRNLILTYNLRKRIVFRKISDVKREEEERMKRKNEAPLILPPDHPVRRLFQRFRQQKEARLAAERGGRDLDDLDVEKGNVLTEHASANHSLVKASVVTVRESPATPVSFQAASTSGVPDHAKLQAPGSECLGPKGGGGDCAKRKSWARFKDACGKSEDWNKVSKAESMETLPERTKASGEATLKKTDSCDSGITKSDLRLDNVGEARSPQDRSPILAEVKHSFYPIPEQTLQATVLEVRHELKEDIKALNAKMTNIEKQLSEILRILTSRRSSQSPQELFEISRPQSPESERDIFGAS
# Method in brief: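 Inside-out patches from hEag1-expressing cells at room temperature. Pipette: 145 NaCl, 5 KCl, 3 CaCl2, 1 MgCl2, 10 HEPES/NaOH pH 7.4. Successive 6-s pulses at 80 mV with drug applied for 2.5 s. Current ratios to preapplication traces were fitted with a single exponential to give the block time constant.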
# [1] = Ionization: pKa and calculated protonated fractions; assay type: physicochemical
# Method in brief: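 Fractions of unprotonated, monoprotonated and diprotonated test compound were calculated from its two pKa values at pH 6.4, 7.4 and 8.4. The diprotonated percentage was 100 × [H+]2 divided by the summed-species denominator. Protonated fractions in the pH 7.4 recording solution were predicted the same way.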
structure (smiles),measurement,setting,value
COc1ccc(CCN2CCC(Nc3nc4ccccc4n3Cc3ccc(F)cc3)CC2)cc1 [astemizole],effect on current,Kv2.1,no significant effects
same,time constant of block in inside-out patches,"hEag1 channels; bath pH 6.0, pipette pH 7.4, 80 mV",387 ms
same,reversal of block on 2-s washout during the depolarization,hEag1 channels; inside-out patches,did not recover
same,rate of block,hEag1 channels; pHint 6.4,6.7 ± 2 s⁻¹
same,rate of block,hEag1 channels; pHint 7.4,2.8 ± 0.2 s⁻¹
same,"Diprotonated form, percentile contribution","[1]; pH 6.4, calculated",13.6%
same,"Monoprotonated form, percentile contribution","[1]; pH 6.4, calculated",85.7%
same,"Unprotonated form, percentile contribution","[1]; pH 6.4, calculated",0.7%
same,"Diprotonated form, percentile contribution","[1]; pH 7.4, calculated",1.4%
same,"Monoprotonated form, percentile contribution","[1]; pH 7.4, calculated",91.3%
same,"Unprotonated form, percentile contribution","[1]; pH 7.4, calculated",7.3%
same,predicted protonated fraction,[1]; pH 7.4 recording solution,93%
same,"Diprotonated form, percentile contribution","[1]; pH 8.4, calculated",0.1%
same,"Monoprotonated form, percentile contribution","[1]; pH 8.4, calculated",55.7%
same,"Unprotonated form, percentile contribution","[1]; pH 8.4, calculated",44.2%
